# Assay outcomes as filed in PubChem BioAssay.
# APJ antag – antagonists of human APJ apelin receptor; 330,000 compounds, 0.32% hits; AID 2521; inhibition, % at 20 µM; CHO-K1 APJ beta-arrestin complementation, luminescence;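 active means inhibition above about 40% at 20 µM, limit read from the data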;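 further: cells challenged with 10 nM apelin-13 agonist together with compound; plate controls were apelin-13 plus DMSO wells for no effect and DMSO wells lacking apelin-13 for full effect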
# CCR6 antagonist – antagonists of human CCR6 receptor; 340,000 compounds, 0.49% hits; AID 493098; inhibition, % at 20 µM; CHO-K1 CCR6 PathHunter beta-arrestin, luminescence, CCL20-stimulated;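 active means compounds whose inhibition of the agonist-driven luminescence signal at 20 µM reaches about 50%, limit read from the data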;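 further: cells stimulated with CCL20 at 14 nM final; plate controls were DMSO with CCL20 for no effect and DMSO without agonist for full effect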
# EBI2 antag – blocks human EBI2 receptor beta-arrestin signaling; AID 651636; inhibition, % at 5 µM; 360,000 compounds, 0.81% hits; P32249; EBI2 beta-arrestin recruitment, luminescence, 7a,25-OHC stimulated; in the data active means inhibition above about 38%;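 further: enzyme fragment complementation signal reports receptor beta-arrestin coupling in cells; 0% = agonist plus DMSO wells and 100% = wells without agonist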
# Target sequence (P32249 whole entry, looked up, the tested form may be a part): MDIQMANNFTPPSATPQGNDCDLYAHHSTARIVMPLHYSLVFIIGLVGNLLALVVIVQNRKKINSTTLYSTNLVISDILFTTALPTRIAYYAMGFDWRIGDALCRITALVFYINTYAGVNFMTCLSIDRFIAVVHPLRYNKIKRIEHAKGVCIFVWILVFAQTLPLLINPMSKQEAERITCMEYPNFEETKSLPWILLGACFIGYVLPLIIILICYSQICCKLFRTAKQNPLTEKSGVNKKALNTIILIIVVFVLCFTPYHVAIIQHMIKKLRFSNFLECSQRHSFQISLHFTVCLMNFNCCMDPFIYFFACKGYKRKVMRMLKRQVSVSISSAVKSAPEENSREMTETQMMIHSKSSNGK
# CXCR6 inh – CXCR6 (human) receptor inhibition | 360,000 compounds, 0.36% hits | CHO-K1 PathHunter CXCR6 beta-arrestin, luminescence | inhibition, % at 20 µM | AID 602244; in the data active means inhibition above about 34%, passing the limit was not always enough;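 further: antagonist mode with CXCL16 agonist at 10 nM final; 0% = 10 nM CXCL16 with DMSO and 100% = unstimulated wells without agonist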
# APJ ag – activates the human apelin receptor APJ; CHO-K1 APJ PathHunter beta-arrestin, luminescence; 0% DMSO wells, 100% apelin; activation, % at 20 µM; 330,000 compounds, 0.11% hits; AID 2520;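 active means activation more than six SD over the plate average, tested at 20 µM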;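 further: 0% = DMSO alone and 100% = apelin-13 at 10 nM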
#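 Assay system: CHO-K1 cells stably expressing ProLink-tagged human APJ and arrestin–beta-gal acceptor. Compound dosing: 20 µM single point, 1% DMSO. Times: 16-18 h seeding, 90 min dark compound exposure, 60 min detection. Detection: beta-gal luminescence. Evaluation: APJ–arrestin association signal. Controls: negative DMSO alone, positive Apelin-13 at 10 nM.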
# EBI2 antag conf – EBI2 (human) antagonism, single concentration confirmation; shares compounds with EBI2 antag; EBI2 beta-arrestin luminescence, 7a,25-OHC antagonism; inhibition, % at 5 µM; 2,400 compounds, 29% hits; AID 651997;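 active means inhibition of at least 50%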
# EBI2 ag – EBI2 agonism counter-screen; shares compounds with EBI2 antag; EBI2-expressing cells, agonist mode, luminescence, 60 min; 0% vehicle, 100% 7α,25-dihydroxycholesterol control; activation, % at 5 µM; 2,400 tested, under 10 active;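 active means activation of at least 50%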
# bGal cs – counter-screen for EBI2 antagonists: E. coli beta-galactosidase inhibition. shares compounds with EBI2 antag. AID 652176. 2,400 compounds, 1% hits. purified beta-galactosidase, luminescent Galacton Star, 15 min. inhibition, % at 5 µM;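 active means replicate-average signal at least 3 plate SD below neutral wells, shown as high inhibition, flagging enzyme-inhibiting false positives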;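 further: 0% = DMSO wells with enzyme and 100% = wells lacking enzyme; higher means stronger loss of beta-gal luminescence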
# * hit, by the source's call; . = no result shown. This is a sample that favours compounds with a hit; in the whole collection about 1.5% have one here.
SMILES,APJ antag,CCR6 antagonist,EBI2 antag,CXCR6 inh,APJ ag,EBI2 antag conf,EBI2 ag,bGal cs
C(=C\c1ccccc1)/CN1CCN(C(c2cc3ccccc3o2)c2nnnn2C2CCCCC2)CC1 (configuration not stated),.,.,30,2,.,.,.,.
Cc1cc(C)c2cc(C(=O)N3CCN(c4ncccc4C(F)(F)F)CC3)[nH]c2c1,2,2,77*,-6,-4,46,0,-9
COc1ccc(-n2c(Cc3cccn3C)nnc2SCC(=O)Nc2ccc(C)c(Cl)c2)cc1,1,20,47*,-11,-4,23,-1,11
COc1ccc(Cl)c(-c2cc(C(=O)Nc3ccc(F)cc3)[nH]n2)c1,.,.,5,-10,.,.,.,.
CCN(CC)c1ccc(N=C2C=CC(=O)C=C2NC(C)=O)cc1,.,36,-11,22,.,.,.,.
Cc1ccc(SC[C@H](C)CN2CCC(NC(=O)OCc3ccccc3)CCC2=O)cc1 (some centres not stated),.,.,8,9,.,.,.,.
CCOc1ccc(C(=O)NC(=S)Nc2cccnc2)cc1,11,7,-3,1,-2,.,.,.
COc1cc(NC(=O)Nc2nc(C(N)Cc3ccc(C(F)(F)F)cc3)cs2)cc(OC)c1OC (configuration not stated),.,.,-14,-29,.,.,.,.
CCCCN1C(=O)C(CC(=O)NCc2cccc3ccccc23)CC(C(=O)N2CCOCC2)=C1C (configuration not stated),.,.,-6,6,.,.,.,.
Cc1cccc(NC(=O)COc2cccc3c2CCNC3=O)c1,.,.,15,0,.,.,.,.
Cc1[nH]c2ccc(-c3nnc(SCC(=O)N4CCCc5ccccc54)o3)cc2c1C,-11,12,51*,1,2,47,3,5
O=C(NC(c1ccccc1)c1ccc2ccccc2n1)C1CCN(Cc2ccc(Cl)c(Cl)c2)CC1 (configuration not stated),.,.,15,10,.,.,.,.
C/C(=N/NC(=O)c1ccncc1)C1=C(O)CC(C)(C)CC1=O,0,5,-8,25,-1,.,.,.
C=CCNC(=S)N/N=C/c1cn(-c2ccccc2)nc1-c1ccc(OC)cc1,-17,-18,45*,10,2,35,1,7
O=C1CC(c2ccc(F)cc2)CC2=C1C=Nc1ccccc1N2 (configuration not stated),29,2,81*,-7,-5,43,1,7
COc1ccc(-c2nc3c(Cl)cc(C(F)(F)F)cn3c2Cc2ccsc2)cc1OC,.,.,10,-1,.,.,.,.
CCOc1ccc(NCc2nnc(SCC(=O)Nc3nc(-c4ccccc4)cs3)n2-c2ccccc2)cc1,-4,3,46*,-8,-4,23,-1,-19
COCCNC(=O)C1(C)CCCN(Cc2ccc3ccccc3c2Br)C1 (configuration not stated),.,.,10,-2,.,.,.,.
Cc1cc(Cl)ccc1OCC(=O)N1CCN(c2ncccn2)CC1,7,7,56*,10,-2,36,0,-18
O=C(Nc1cccc(C(F)(F)F)c1)c1csc([C@@H]2O[C@H](CO)[C@@H](O)[C@H]2O)n1,.,.,0,-5,.,.,.,.
CC1=C(C(=O)N2CCCCCC2)CC(CC(=O)NC2CCCC2)C(=O)N1Cc1ccc(F)cc1 (configuration not stated),.,.,-6,4,.,.,.,.
C=CCn1c(SCC(=O)NNC(=O)Nc2cccc(Cl)c2)nnc1-c1ccccc1,4,15,61*,7,-2,11,-1,-10
Cc1ccc(S(=O)(=O)Nc2cccc3ncccc23)cc1,-17,5,7,3,-4,.,.,.
CCCCn1nnnc1C(c1cc2ccccc2o1)N1CCN(c2ncccc2C#N)CC1 (configuration not stated),.,.,48*,2,.,37,0,-16
CCOc1ccc(NC(=S)NC(=O)Cc2ccccc2)cc1,1,5,-8,6,-1,.,.,.
SMILES,APJ antag,CCR6 antagonist,EBI2 antag,CXCR6 inh,APJ ag,EBI2 antag conf,EBI2 ag,bGal cs
O=C(c1ccc(Cl)c(Cl)c1)c1cc(-c2ccccn2)c(N2CCOCC2)s1,-4,17,65*,-1,0,31,2,3
COc1ccc(C(C)=O)cc1CN1C(=O)C(C)ON=C1c1cccc(C(F)(F)F)c1 (configuration not stated),.,.,6,4,.,.,.,.
CC(CSC(=O)c1ccccc1)C(=O)N1c2ccccc2CC1C(=O)O (configuration not stated),.,.,5,4,.,.,.,.
O=C(c1cccc(F)c1)N1CCN(c2cccc(Cl)c2)CC1,-9,4,5,-11,-2,.,.,.
Cc1cccc(Nc2nc(-c3c(C)nc4ccccn34)cs2)c1,15,4,63*,1,-1,54*,1,7
Nc1c(S(=O)(=O)c2ccccc2)c2nc3ccccc3nc2n1/N=C/c1ccco1,-14,17,67*,8,12,77*,0,-14
O=C(COC(=O)/C=C/c1ccccc1)NC(=O)NCc1ccccc1,-2,20,9,17,-1,.,.,.
O=C(c1ccc2ccccc2c1)N1CCN(Cc2ccccc2)CC1,-19,7,90*,-4,-2,77*,1,6
COc1cc(/C=N/NC(=O)CSc2cc(C)c(Br)cc2C)ccc1O,-1,-8,59*,-20,3,9,-1,-14
O=C(Nc1ccc(Cl)cc1)N1CCC(c2nc(-c3ccc(F)cc3)no2)CC1,-19,8,53*,-3,-1,33,2,7
O=C(/C=C/c1cccc([N+](=O)[O-])c1)N1CCN(c2ccccn2)CC1,0,-5,38,-4,2,.,.,.
Cc1ccc(OCCNC(=O)CCNS(=O)(=O)c2ccc3ccccc3c2)cc1,-6,2,47*,-13,-2,5,-1,-10
Cc1ccc(Sc2cc(NCCCO)c([N+](=O)[O-])c3nonc23)cc1,7,22,53*,13,-3,8,-1,-14
CCOC(=O)c1cc(-c2ccc(F)cc2)nc2c1c(=O)[nH]c(=O)n2Cc1ccccc1,9,-6,2,-4,0,.,.,.
CC(=O)NC(=S)NNC(=O)CCc1ccccc1,23,-1,0,17,-4,.,.,.
CCc1cc2cc(C(=O)N3CCN(Cc4ccccc4)CC3)sc2s1,-2,8,97*,-4,-3,85*,1,5
CCOc1ccc(NC(=S)N(CCc2c(C)[nH]c3ccc(C)cc23)Cc2ccco2)cc1,8,7,40*,7,-4,29,0,3
